Results on 17 compounds are retold here after ChEMBL document CHEMBL1145815, “SYNOPSIS: SYNthesize and OPtimize System in Silico” (J Med Chem, 2003).

The nature of assay [1]: Logarithm of inhibitory concentration against HIV-induced cytopathogenicity in MT-4 cell cultures. In kind it is functional, cell-based. The settings on record: Human immunodeficiency virus 1, MT4. In outline: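 Protection of MT-4 cell cultures against HIV-induced cytopathogenicity. Reduction of yellow MTT to blue formazan by mitochondrial dehydrogenases of metabolically active cells is read spectrophotometrically in HIV- and mock-infected cultures. IC50 is the concentration giving 50% protection against HIV-induced cytopathogenicity. CC50 is the concentration killing half the cells in mock-infected cultures.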
For orientation: Protection from cytopathic effect is a common read-out in antiviral testing.

The subject of a further assay is MT4. Briefly: Logarithm of cytotoxic concentration that causes half of the cells to die in mock-infected MT-4 cell cultures. It counts as functional, Homo sapiens. The method in brief: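 Mock-infected MT-4 cell cultures exposed to compound; viability read spectrophotometrically as mitochondrial dehydrogenase reduction of yellow MTT to blue formazan in metabolically active cells. CC50 taken as the concentration killing half the cells, run alongside HIV-infected cultures.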

For orientation: IC50 means the midpoint of a concentration-inhibition curve. Broadly, the pCC50 is the negative decadic logarithm of the CC50, by convention in mol/L.

With `CC(C)(C)c1nc(COc2ccc(C(N)=O)c(O)c2)no1`, the IC50 in assay [1] is more than 100 µM. The compound further registered a pCC50 in the assay on MT4 of less than 4.
Turning to `COC(C/N=C(\S)Nc1c(Br)cc(Cl)cc1Br)OC`, in assay [1], the IC50 was 25.1 µM. In the assay with MT4, this compound displayed a negative logarithm of the CC50 (pCC50) of less than 4.
On the same counts, the results for `CC(NCCc1cccs1)c1cc(C#N)ccc1O` (centres undefined) are more than 100 µM and less than 4.
On the same counts, the results for `CC(Nc1ncccc1C(N)=O)c1cccc(Cl)c1` (centres undefined) are 12.6 µM and less than 4.
Take `CC(C)n1c(O)nnc1Sc1cccc(C(F)(F)F)c1`: the IC50 in assay [1] is 79.4 µM. The compound further gave a pCC50 in the assay on MT4 of less than 4.
In the same order, the values of `N#Cc1ccc(O)c(NC(=O)Nc2cccc(F)c2)c1` are more than 100 µM and less than 4.
In the same order, the values of `CCCc1cc(O)nc(SCC(C)(C)c2ccccc2)n1` are 15.8 µM and less than 4.3.
On the same counts, the results for `CSc1cccnc1C(=O)NCc1ccc(N)cc1` are 39.8 µM and less than 4.
Take `S=C(NCc1ccc(Cl)c(Cl)c1)Nc1cccnc1`: the 50% inhibitory concentration (IC50) in assay [1] was more than 39.8 µM. The compound also displayed a negative-log CC50 (pCC50) in the assay with MT4 of 4.4.
On the same counts, the results for `NC(=O)N/N=C\c1ccccc1NCc1ccccn1` are 6.31 µM and less than 4.
In turn, `O=C1NCCCC1C(=O)NNC(=S)Nc1cc(Cl)cc(Cl)c1` (centres undefined) showed an IC50 in assay [1] of more than 50.1 µM. The compound also displayed a pCC50 in the assay on MT4 of 4.3.
In the same order, the values of `NC(=O)N/N=C\c1cc(Cl)ccc1Nc1cccc(Cl)c1` are 2.51 µM and less than 4.
The compound `COc1cccc(CC/N=C(\S)Nc2ccc(C#N)cc2)c1` gave an IC50 in assay [1] of 1.58 µM. In the assay on MT4, this compound returned a pCC50 of 4.3.
On the same counts, the results for `O=C(N/N=C(\S)Nc1cc(Cl)cc(Cl)c1)c1ccccc1F` are more than 7.94 µM and 5.1.
As for `Oc1cc(O)cc(CNc2cc(Cl)c(Cl)c(Cl)c2)c1`, the 50% inhibitory concentration (IC50) in assay [1] is more than 50.1 µM. This compound also gave a pCC50 in the assay with MT4 of 4.3.
On the same counts, the results for `O=C(Nc1cccnc1)Nc1nc(Cl)ccc1Cl` are 31.6 µM and less than 4.
On the same counts, the results for `O=C(Cc1ccc(I)cc1)Nc1ncccc1O` are more than 100 µM and less than 4.
